≈ marks a conversion by molar mass, not a printed value.

Four compounds from ChEMBL document CHEMBL1131828, “Synthesis and biological evaluation of a new class of vaccine adjuvants: aminoalkyl glucosaminide 4-phosphates (AGPs)” (1999) can be followed below.

Holding throughout (assay type): functional
The species entered for one assay is Oryctolagus cuniculus. Put plainly: Minimum pyrogenic dose was determined for Febrile response in a standard 3-rabbit USP pyrogen test by injecting compound in the marginal ear vein. The method, boiled down:
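Test article dissolved in EtOH, then diluted with D5W to the desired concentrations just before injection. The minimal pyrogenic dose is the dose at which the summed temperature rise over the three rabbits reaches at least 1.2 °C.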

Assay [1] is filed under the species Mus musculus. The assay can be described thus: Ability to enhance antibody response to tetanus toxoid vaccine, IgG2b. The method, boiled down: (§1)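 Mice were immunized with tetanus toxoid in an oil-water emulsion with test article, then boosted 21 days after the primary dose. Serum was taken 14 days after the second injection and assayed by ELISA. Values are test titers divided by the titer of controls given oil-water vehicle with tetanus toxoid only.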

Assay [2] is filed under the species Mus musculus. Put plainly: Ability to enhance antibody response to tetanus toxoid vaccine, total Immunoglobulin (Ig). The method, boiled down: as §1
The species named for assay [3] is Mus musculus. The assay can be described thus: Ability to enhance antibody response to tetanus toxoid vaccine, IgG1. The method, boiled down: as §1
The species entered for assay [4] is Homo sapiens. The assay can be described thus: Relative ex vivo induction of TNF-alpha in human whole blood stimulated with 10 ug/mL. The method, boiled down:
(§2)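 Human whole blood was stimulated with sample, and cell-associated TNF-α and IL-1β were measured by sandwich ELISA. Relative induction below 0.05 was scored as not detected.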

For assay [5], the species on record is Mus musculus. The assay can be described thus: Ability to enhance antibody response to tetanus toxoid vaccine, IgG2a. The method, boiled down:
as §1

The species entered for assay [6] is Mus musculus. The assay can be described thus: Percent of cytotoxicity was determined for augment vaccine-induced CTL's against EG.7-ova target cells in two separate murine models. The method, boiled down: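 C57BL/6 (H-2b) mice, 6 per group, were immunized on days 0 and 14 with a 2.5% oil-water emulsion containing 25 µg ovalbumin plus test article. On day 21, spleens were tested for ovalbumin-specific CTL against 51Cr-labeled E.G7-ova target cells, an ovalbumin-transfected line. Read-out was percent specific lysis.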

The species entered for assay [7] is Mus musculus. Put plainly: Half-maximal response in vitro using peritoneal exudate cells from Propionibacterium acnes-primed mice. To be noted: read-out: ED50 (the source's name).
The species entered for assay [8] is Homo sapiens. The assay can be described thus: Relative ex vivo induction of IL1-beta in human whole blood stimulated with 10 ug/mL. The method, boiled down: as §2

In the case of `CCCCCCCCCCC[C@H](CC(=O)N[C@@H](CO[C@@H]1OC(CO)[C@H](OP(=O)(O)O)C(OC(=O)C[C@@H](CCCCCCCCCCC)OC(=O)CCCCCCCCC)[C@@H]1NC(=O)C[C@@H](CCCCCCCCCCC)OC(=O)CCCCCCCCC)C(=O)O)OC(=O)CCCCCCCCC` (stereo partly specified), the Dose in the assay listed under Oryctolagus cuniculus was under 0.06 µg/kg. Besides, the Response in the assay listed under Mus musculus [1] came to 2.8; in the assay filed under Mus musculus [2], 18.9; in the assay filed under Mus musculus [3], 4.2; in the assay filed under Mus musculus [5], 6.8. The Cytokine induction in the assay filed under Homo sapiens [4] was over 6; in the assay filed under Homo sapiens [8], 23. The compound also registered a Cytotoxicity in the assay listed under Mus musculus [6] of 58%. In addition, the EC50 in the assay filed under Mus musculus [7] was 0.06 ng/mL (≈ 0.0403 nM).
In the assay listed under Oryctolagus cuniculus, `CCCCCCCCCCCCCC(=O)O[C@H](CCCCCCCCCCC)CC(=O)NC(CO[C@@H]1OC(CO)[C@H](OP(=O)(O)O)C(OC(=O)C[C@@H](CCCCCCCCCCC)OC(=O)CCCCCCCCCCCCC)[C@@H]1NC(=O)C[C@@H](CCCCCCCCCCC)OC(=O)CCCCCCCCCCCCC)C(=O)O` (stereo partly specified) came in with a Dose of 0.6 µg/kg. The Response in the assay listed under Mus musculus [1] was found to be 0.9; in the assay listed under Mus musculus [2] it was 3.6; in the assay listed under Mus musculus [3], 1.9; in the assay listed under Mus musculus [5] it was 2.1. Moreover, the Cytokine induction came out at 1.7 in the assay filed under Homo sapiens [4] and 4.8 in the assay filed under Homo sapiens [8]. In the assay listed under Mus musculus [6], the Cytotoxicity is reported as 14%. Further, in the assay filed under Mus musculus [7], the EC50 was 3 ng/mL (≈ 1.81 nM).
For `CCCCCCCCCCCCCC(=O)O[C@H](CCCCCCCCCCC)CC(=O)NCCCO[C@@H]1OC(CO)[C@H](OP(=O)(O)O)C(OC(=O)C[C@@H](CCCCCCCCCCC)OC(=O)CCCCCCCCCCCCC)[C@@H]1NC(=O)C[C@@H](CCCCCCCCCCC)OC(=O)CCCCCCCCCCCCC` (stereo partly specified), the Dose in the assay filed under Oryctolagus cuniculus was 10 µg/kg. Also, the Response in the assay listed under Mus musculus [1] is listed as 6.1; in the assay filed under Mus musculus [2] it was 4.7; in the assay listed under Mus musculus [3] it was 2.2; in the assay filed under Mus musculus [5], 5.8. Moreover, the Cytokine induction turned out to be 2.3 in the assay listed under Homo sapiens [4] and 3.5 in the assay listed under Homo sapiens [8]. Further, the Cytotoxicity in the assay filed under Mus musculus [6] was determined as 38%. For the same compound, the EC50 in the assay filed under Mus musculus [7] is 8 ng/mL (≈ 4.92 nM).
With `CCCCCCCCCCC[C@H](CC(=O)NC(CO[C@@H]1OC(CO)[C@H](OP(=O)(O)O)C(OC(=O)C[C@@H](CCCCCCCCCCC)OC(=O)CCCCCCCCC)[C@@H]1NC(=O)C[C@@H](CCCCCCCCCCC)OC(=O)CCCCCCCCC)C(N)=O)OC(=O)CCCCCCCCC` (stereo partly specified), in the assay listed under Oryctolagus cuniculus, the Dose turned out to be 10 µg/kg. In addition, the Response is reported as 3.3 in the assay listed under Mus musculus [1], 8.9 in the assay listed under Mus musculus [2], 2.6 in the assay filed under Mus musculus [3] and 1.7 in the assay filed under Mus musculus [5]. Further, the Cytokine induction in the assay filed under Homo sapiens [4] is 3.5; in the assay filed under Homo sapiens [8], 6.2. This compound yielded a Cytotoxicity in the assay filed under Mus musculus [6] of 65%. Also, the EC50 in the assay filed under Mus musculus [7] was 0.3 ng/mL (≈ 0.202 nM).
